# High-throughput results (PubChem BioAssay)
# Rows were chosen to be rich in hits. Some 2.6% of all compounds tested hit in one or more screens of this group.
# VLA-4 inh = inhibition in a human VLA-4 binding assay; VLA-4 expressing cells, ligand binding flow cytometry; inhibition, % (about 7 µM as worked out from the volumes in the protocol); P13612; hit rate 0.2% among 330,000; AID 2557; in the data active = inhibition above about 50%
# TAAR1 ag = agonists of human TAAR1; hit rate 0.99% among 360,000; activation, % at 3 µM; Q96RJ0; CHO RD-HGA16 TAAR1, Fluo-8 calcium fluorescence; vehicle wells 0%, saturating PEA agonist 100%;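 active = activation above the mean activation of all test compounds in the run plus 3 SD, cut at about 38% in these data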
# Target sequence (Q96RJ0 whole entry, looked up): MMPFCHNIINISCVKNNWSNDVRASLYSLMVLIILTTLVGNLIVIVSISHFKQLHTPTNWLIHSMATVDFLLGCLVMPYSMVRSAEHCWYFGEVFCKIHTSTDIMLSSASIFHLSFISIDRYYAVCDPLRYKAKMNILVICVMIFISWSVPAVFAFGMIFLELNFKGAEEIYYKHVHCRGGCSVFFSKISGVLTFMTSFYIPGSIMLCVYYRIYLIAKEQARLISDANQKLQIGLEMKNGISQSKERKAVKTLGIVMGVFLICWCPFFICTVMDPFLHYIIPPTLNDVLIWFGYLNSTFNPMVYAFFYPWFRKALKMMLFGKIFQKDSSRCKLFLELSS
#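 Test system: RD-HGA16 (CHO) cells co-expressing Gα16 and hTAAR1; dosing: one-point dosing at 3 µM (nominal); timing: 17-24 h seeding, 75 min 37 °C dye, 30 min RT; signal: kinetic Fluo-8 calcium fluorescence; read-out basis: % activation relative to PEA EC100 response; controls: DMSO and PEA EC100; replicates: n 1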
# Platelet DG rel = platelet dense granule release activity. hit rate 0.22% among 300,000. human platelet-rich plasma, SFLLRN dense granule ATP release, luminescence. inhibition, %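 (compounds screened at 7.5 µM in platelet-rich plasma)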;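 active = mean replicate score, as percent of positive control, at or above 50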
# TAAR1 antag = antagonists of human TAAR1 | Q96RJ0 | CHO RD-HGA16 TAAR1, Fluo-8 calcium fluorescence, antagonist | inhibition, % at 3 µM | hit rate 1.5% among 360,000 | AID 624466;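 active = inhibition above a per-plate cutoff, the mean inhibition of test compounds on that plate plus 3 SD, cut at about 49% in these data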;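 note: 0% = DMSO plus EC80 beta-PEA response and 100% = DMSO alone without agonist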
#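 System: RD-HGA16 CHO cells with stable hTAAR1 and Gα16 | Probe or stimulus: EC80 β-phenethylamine stimulus | Dosing: 3 µM, single point | Times: Dye loading 75 min at 37 °C, then 30 min room temperature | Measured by: Fluo-8 calcium-sensitive fluorescence | Read-out basis: % inhibition of agonist calcium response | Replicates: n of 1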
# Rce1 inh = blocks yeast Ras-converting enzyme | Q03530 | yeast membranes, quenched prenylated peptide cleavage fluorescence | calls only | hit rate 0.27% among 290,000 | AID 2563;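 active = fall in fluorescence gain of 50% or more versus controls, with final raw signal at or below 3038400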;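 note: plate controls were neutral control wells for no effect and wells lacking membranes for full effect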
# Target sequence (Q03530 whole entry, looked up): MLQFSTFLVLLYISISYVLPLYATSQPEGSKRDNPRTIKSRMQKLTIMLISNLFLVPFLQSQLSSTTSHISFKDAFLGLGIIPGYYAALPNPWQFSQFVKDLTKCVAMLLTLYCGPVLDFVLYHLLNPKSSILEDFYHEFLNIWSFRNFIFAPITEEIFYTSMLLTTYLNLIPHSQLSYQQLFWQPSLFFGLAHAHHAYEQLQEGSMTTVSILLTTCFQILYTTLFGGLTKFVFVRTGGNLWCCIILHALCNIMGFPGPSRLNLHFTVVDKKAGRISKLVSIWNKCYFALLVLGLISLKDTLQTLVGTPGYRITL
# VLA-4 mod pick = confirmation of allosteric modulators of human VLA-4 integrin; shares compounds with VLA-4 inh; U937 cells, HUTS-21 LIBS mAb binding, flow cytometry; LDV ligand present at threefold Kd; hit rate 2% among 1,300; inhibition, % at 6.7 µM; AID 2813; in the data active = inhibition above about 40%;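 note: 0% = ligand without compound and 100% = no ligand background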
# * hit, by the source's call; i = inactive; nt = no result given; + = active, no number; ! = not active in a repeat.
SMILES,VLA-4 inh,TAAR1 ag,Platelet DG rel,TAAR1 antag,Rce1 inh,VLA-4 mod pick
COc1ccc(-c2ccc(C(=O)Nc3cccc(C(C)=O)c3)c3occc23)c(C)c1,nt,0.2,nt,39.9,nt,nt
Cc1nonc1C(=O)N/N=C/c1ccccc1,-0.1,1.2,46.3,-3.6,nt,nt
CC1CCc2c(sc(NC(=O)c3ccccc3C(=O)O)c2C#N)C1 (stereo not drawn),-0.5,3.8,-0.3,-0.1,i,nt
Cc1cccc(OCCC(=O)Nc2ccc(N3CCOCC3)cc2N2CCOCC2)c1,50.5*,7.6,nt,5.8,nt,2.7
Cc1cc[n+](CC(=O)c2ccc3c(c2)OCCO3)cc1,-2.0,8.6,3.9,4.5,i,nt
COc1cc(N)c(Cl)cc1C(=O)OCC(=O)NCC1CCCCC1,10.9,2.7,nt,0.7,nt,4.7
COc1ccccc1-n1nnnc1SCC(=O)Nc1ccc(C)c(N)c1,53.7*,1.2,2.7,-0.3,i,3.1
Cc1ccc(NC(=O)C2C3CC4OC(=O)C2C4C3)cc1Cl (stereo not drawn),55.7*,13.9,nt,-0.6,i,-5.5
COc1ccc(-n2c(O)c(/C=N/NS(=O)(=O)c3ccc(C)cc3)c3ccccc3c2=O)cc1OC,-73.3,20.9,11.7,42.2,i,nt
C[C@]12C=CC(=O)C=C1CC[C@@H]1[C@@H]2[C@@H](O)C[C@@]2(C)[C@H]1CC[C@]2(O)C(=O)CO,59.1*,2.6,-1.3,-2.7,i,1.6
CC(=O)NCCn1c(SCC(=O)NCCc2ccc(S(N)(=O)=O)cc2)nc2ccccc2c1=O,1.6,6.7,0.2,-6.3,i,nt
COC(=O)C(C)Oc1ccc(Oc2nc(Cl)ccc2Cl)cc1 (stereo not drawn),51.6*,7.8,0.9,2.7,i,-8.2
CCOC(=O)c1c(NC2=NS(=O)(=O)c3ccccc32)sc2c1CCC(C)C2 (stereo not drawn),60.0*,1.2,-3.8,-20.6,i,5.4
CCOc1ccccc1C1CC(=O)Nc2cc(OC)c(OC)cc21 (stereo not drawn),9.0,3.9,5.1,1.5,i,nt
O=C(COC(=O)C12CC3CC(CC(O)(C3)C1)C2)Nc1ccc(Cl)c(S(=O)(=O)N2CCOCC2)c1,-2.5,2.3,nt,14.0,nt,nt
CC(C)CC(C(=O)NCC1CCCO1)N(C(=O)Cn1nnc(-c2ccc(F)cc2)n1)c1cccc(C(F)(F)F)c1 (stereo not drawn),28.2,6.4,4.8,-12.0,i,nt
O=C(/C=C/c1ccc(O)c(O)c1)O[C@@H]1C[C@](O)(C(=O)O)C[C@@H](O)[C@H]1O,54.5*!,2.6,0.6,-8.1,i,1.1
O=[N+]([O-])c1ccc(CN2CC(N3CCC(Cc4ccccc4)CC3)CS2(=O)=O)cc1 (stereo not drawn),nt,3.9,nt,47.1,nt,nt
COc1ccc(C(=O)C2CCCN(Cc3c[nH]c4ccccc34)C2)c(OC)c1 (stereo not drawn),55.1*,8.6,-10.8,12.0,i,1.8
CCCc1cc(=O)[nH]c(SCC(=O)Nc2nc3ccc(OCC)cc3s2)n1,51.0*,9.1,5.7,-29.5,i,6.3
CC12CCC(=O)C=C1CCC1C2C(O)CC2(C)C1CCC2(O)C(=O)CO (stereo not drawn),6.1,1.9,1.5,-14.4,i,-184.1
Cc1cc(C(=O)NNC(=O)C2CCCC2)c(C)o1,70.4*,0.8,9.1,-10.2,i,-4.2
O=C(Nc1ccccc1)Nc1cccc2cccnc12,69.4*,3.3,8.5,-1.7,i,-15.1
Cc1ccc(NC(=O)Cn2nc(C(=O)O)c3ccccc3c2=O)cc1S(=O)(=O)N1CCOCC1,-0.7,1.1,nt,-9.6,nt,nt
Cn1c(=O)c2c(nc(C3CC4C5CCC(C5)C4C3)n2C)n(C)c1=O (stereo not drawn),nt,-0.2,nt,-3.2,nt,nt
SMILES,VLA-4 inh,TAAR1 ag,Platelet DG rel,TAAR1 antag,Rce1 inh,VLA-4 mod pick
COc1ccc(-c2ncn(CCc3ccccc3OC)c2CC(C)C)cc1,nt,21.3,nt,32.9,nt,nt
COC(=O)[C@]12C[C@H](CC(=O)NCCCCc3ccccc3)C(=O)N(CCC3=CCCCC3)C1=C[C@H](C(C)(C)C)O[C@@H]2C,nt,0.7,nt,-21.2,nt,nt
COCCNC(=O)c1ccccc1NC(=O)COc1ccccc1,-1.7,8.3,7.1,8.2,i,-18.8
C=CCNCCCCOc1c(Cl)cc(C)cc1Br,-0.5,30.5,-2.4,-6.1,i,nt
COCCN(C(=O)COC(=O)CCOc1ccccc1)c1c(N)n(Cc2ccccc2)c(=O)[nH]c1=O,10.9,nt,0.3,nt,i,nt
COc1ccc(C2CC3(CC(C)(C)NC(SC)=N3)Oc3cc(O)cc(C)c32)cc1 (stereo not drawn),41.1,50.9*,17.7,5.3,i,-7.7
CCCC[C@@H]1C=C(C(=O)O)[C@H](c2ccc(Br)cc2)N1S(=O)(=O)c1ccc(C)cc1,-13.7,-0.4,nt,-8.8,nt,-1.4
CCCC[C@@H]1C=C(C(=O)O)[C@H](c2ccc(CC)cc2)N1S(=O)(=O)c1ccc(C)cc1,-9.9,-1.2,nt,-3.6,nt,2.1
Cc1c(O)ccc(NS(=O)(=O)c2ccccc2)c1C,15.1,9.6,0.4,0.1,i,-2.1
CCOc1ccc(NC(=O)Nc2ccccc2SC)cc1,67.4*,0.5,37.5,7.7,i,6.5
COCCN(C(=O)COC(=O)/C=C/c1ccc2c(c1)OCO2)c1c(N)n(Cc2ccccc2)c(=O)[nH]c1=O,0.8,0.5,-2.0,-25.2,nt,nt
CC1(C(=O)NCc2ccc(C(F)(F)F)cc2)CCN1C1Cc2ccccc2C1 (stereo not drawn),nt,5.7,nt,0.7,nt,nt
O=c1nc(N2CCCCCC2)nc(N2CCCCCC2)[nH]1,-3.7,15.2,9.8,-2.1,i,nt
CCOC(=O)CN1C(=O)N2C[C@H]3CON(C)[C@H]3C[C@H]2c2ccccc21,nt,3.4,nt,-14.2,nt,nt
C=CC[C@@H](CC(=O)N(CCO)Cc1ccccc1)C(=O)N[C@H](COC(=O)[C@H](CC=C)CC(=O)OC(C)(C)C)Cc1c[nH]c2ccccc12,40.5,7.0,nt,41.8,nt,nt
CC(C)C[C@H](NC(=O)c1cccs1)C(=O)N1CCC[C@H]1C(=O)NCc1ccccc1,nt,-0.8,nt,-0.2,nt,nt
O=C(Nc1cc(-c2nc3ncccc3o2)ccc1Cl)c1ccc([N+](=O)[O-])o1,-2.5,8.4,5.4,-17.9,i,nt
COc1ccc(C(=O)/C=C/c2ccc(O)cc2)cc1,-1.8,2.4,32.7,-4.4,i,nt
O=C(c1cc(Br)ccc1Cl)N1CCN(c2ccc(N3CCOCC3)nn2)CC1,50.8*,0.9,-15.4,-21.4,i,2.7
CC(C)(C)n1nnnc1C(c1ccccc1)N1CCCN(Cc2ccc(F)cc2)CC1 (stereo not drawn),nt,-0.3,nt,0.1,nt,nt
CCOCc1nnc(NC(=O)C2CCN(C(=O)c3ccco3)CC2)s1,7.6,14.9,-13.2,-3.6,i,nt
Cc1ccc(C)c(S(=O)(=O)Nc2ccc(C(N)=O)cc2)c1,-5.0,1.3,-1.1,-23.7,i,-6.2
CCCCN1CC(C)(C)[C@H](CC(=O)Nc2ccccc2)C1=O,nt,-0.9,nt,-3.5,nt,nt
COc1ccc(NC(=S)Nc2nc(CC(=O)Nc3ccccc3OC)cs2)cc1,4.7,16.1,1.0,42.7,i,nt
O=C(COc1ccc2c3c(c(=O)oc2c1)CCCC3)N1CCN(c2ccccc2)CC1,27.1,-0.6,-9.9,-24.6,i,nt
